# Bioassay records deposited in PubChem by several laboratories.
# NPY2 pot ag: potentiates or activates human NPY-Y2 receptor; AID 1359; cells expressing NPY-Y2, potentiator/agonist read-out; 220,000 compounds, 0.45% hits; activation, % at 3.6 µM; P49146; in the data active = activation above about 27%;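 note: cells stimulated with NPY near EC25 plus isoproterenol at EC100; 0% = vehicle plus submaximal agonist and 100% = vehicle plus saturating agonist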
# NPY-Y2 antag: blocks the human neuropeptide Y Y2 receptor; NPY-Y2 expressing cells, antagonist mode; inhibition, % at 2.7 µM; 140,000 compounds, 0.99% hits; in the data active = inhibition above about 17%;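 note: 0% = vehicle with agonist challenge and 100% = reference antagonist with challenge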
# NPY Y1 blocker: NPY-Y1 (human) receptor antagonism; inhibition, % at 3.6 µM; P25929; 200,000 compounds, 1% hits; HEK293-CNG Y1 cells, membrane potential fluorescence; NPY at EC95, then isoproterenol;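 active = inhibition above the campaign mean inhibition of all tested compounds plus 3 SD, cut at about 20% in these data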;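 note: 0% = DMSO wells given NPY plus isoproterenol and 100% = isoproterenol alone without NPY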
# Target sequence (P25929 whole entry, looked up): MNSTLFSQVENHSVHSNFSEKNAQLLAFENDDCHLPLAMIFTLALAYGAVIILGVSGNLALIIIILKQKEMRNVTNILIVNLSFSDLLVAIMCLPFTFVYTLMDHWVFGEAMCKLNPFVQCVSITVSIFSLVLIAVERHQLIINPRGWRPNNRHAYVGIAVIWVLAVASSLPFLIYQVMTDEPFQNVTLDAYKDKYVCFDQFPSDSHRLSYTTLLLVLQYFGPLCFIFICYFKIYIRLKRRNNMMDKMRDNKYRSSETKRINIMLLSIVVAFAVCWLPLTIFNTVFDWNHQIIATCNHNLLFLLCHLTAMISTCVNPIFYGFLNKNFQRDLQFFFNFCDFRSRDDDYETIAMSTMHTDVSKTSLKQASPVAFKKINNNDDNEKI
#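 Test system – HEK293 Y1/CNG channel cell line · Also added – NPY agonist 25 nM, then isoproterenol 1 µM plus Ro 20-1724 25 µM · Compound dosing – one concentration, 3.6 µM, in 0.4% DMSO · Schedule – compound incubation 1 h at room temperature, readout 45 min post-stimulation · Technique – fluorescence, membrane potential probe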
# Measles CPE: protection of cells from measles virus; Measles virus-infected cells, CPE protection, absorbance; protection (pct of control), % at 4 µM; 140,000 compounds, 1.5% hits; in the data active = protection mostly above about 24%, no sharp cut-off; inactive = mostly below about 26%
# NPY-Y1 PAM-ag: potentiates or activates human NPY-Y1 receptor | activation, % at 3.6 µM | NPY-Y1 expressing cells, potentiator/agonist activation | 220,000 compounds, 0.37% hits | AID 1304; in the data active = activation above about 33%, passing the limit was not always enough;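 note: cells stimulated with NPY at EC10 then isoproterenol at EC100; 0% = low agonist plus stimulus and 100% = saturating agonist plus stimulus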
# Mdm2 ligase inh: Mdm2 E3 ligase (human) inhibition. 210,000 compounds, 0.11% hits. Q00987. signal enhancement, % at 5 µM. cell-based MDM2 ubiquitination luciferase reporter, 2 h; 0 = plate control, 100 = twice control, blank-subtracted. AID 1230;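 active = signal enhancement of 30% or more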;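 note: luminescence tracks abundance of the self-degrading MDM2-luciferase fusion protein; higher signal means inhibition of MDM2 E3 ligase activity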
#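 System: stable MDM2–luciferase fusion reporter cells / Input: 2000 cells seeded into each well / Schedule: 4 h settle plus 2 h compound, 37 °C / Compound: single-point 5 µM / Buffer or medium: cells held in DMEM / Benchmarks: control and blank well means / Evaluation: percent signal gain over controls, blank-subtracted / Measured by: luciferase luminescence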
# NPY1 antag ctr: counter-screen for NPY-Y2 antagonists: human NPY-Y1 antagonism; shares compounds with NPY-Y2 antag; cell-based NPY-Y1 antagonism counterscreen; 710 compounds, 19% hits; AID 1256; inhibition, % at 3.6 µM; in the data active = inhibition above about 20%;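 note: cells challenged with NPY then isoproterenol with cAMP sensed through a CNG channel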
# NPY2 antag conf: human NPY-Y2 antagonism, confirmation. inhibition, % at 2.8 µM. shares compounds with NPY-Y2 antag. HEK293 NPY-Y2 CNG channel, membrane potential fluorescence. 710 compounds, 32% hits;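 active = mean inhibition of triplicate wells above the hit cutoff set in the primary screen, cut at about 17% in these data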;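 note: 0% = DMSO with NPY challenge and 100% = BIIE0246 high control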
# Numbers without * were called inactive; / = not tested or not shown. Sampled rows, rich in hits. Any-hit rate of the full collection: about 2.8%.
SMILES,NPY2 pot ag,NPY-Y2 antag,NPY Y1 blocker,Measles CPE,NPY-Y1 PAM-ag,Mdm2 ligase inh,NPY1 antag ctr,NPY2 antag conf
CC1(C)CC(=O)CC(=Nc2ccc(C(=O)O)cc2)C1,-5,1,-5,3,-6,-7,/,/
CCOC(=O)Cc1nnc(NC(=O)CSc2nnc3c4ccccc4n(C)c3n2)s1,-5,2,11,/,-24,-26,/,/
CCN(CC)c1ccc(C2C(C(=O)OC(C)C)C(=O)CC(C)(O)C2C(=O)OC(C)C)cc1 (stereo unspecified),10,19*,20,12,-7,-12,6,5
Cn1c2ccccc2c(=O)c2c(=O)n(C3CCCCC3)c(-c3ccco3)nc21,-8,10,7,16,-10,-4,/,/
O=C(NCc1ccccn1)C1CC(c2ccc(F)cc2)=NO1 (stereo unspecified),4,0,3,7,6,-19,/,/
COc1ccc(/C=N/Nc2nc(N3CCCC3)nc(N3CCCC3)n2)cc1,-4,-2,8,2,-5,-6,/,/
Cc1ccc(Nc2nc(N)nc(CSc3ncccn3)n2)cc1,-7,-1,0,2,12,-6,/,/
O=C(NC1CCCCC1)C(c1ccccn1)N(C(=O)c1csnn1)C1CCCCC1 (stereo unspecified),-4,/,-1,/,1,-7,/,/
Cc1ccccc1C(=O)Oc1ccc(Br)cc1C(=S)N1CCCC1,-7,17*,7,5,-23,-1,14,10
COc1ccc(-c2noc(CSc3nc(-c4ccccc4)cc(=O)[nH]3)n2)cc1,-4,25*,6,9,6,-2,3,1
c1ccc(Cc2nnc(-c3ccccc3)o2)cc1,-12,135*,10,2,-32,-16,9,19*
Cc1cc(N2CCC(C)CC2)nc(NCc2ccccc2)n1,-20,17*,14,5,-37,-11,33*,33*
CO/N=C\CC(=O)Nc1ccc(Oc2ccccc2)cc1,-8,/,6,/,14,-30,/,/
COC(=O)CSc1nnc(Cc2cc(=O)[nH]c(=O)[nH]2)n1-c1cccc(OC)c1,0,1,2,23,-14,-11,/,/
COC(=O)c1cc2occc2n1Cc1nc(-c2ccc(Cl)cc2)oc1C,-10,3,10,5,-17,/,/,/
Cc1cccc2cc(C#N)c(SCC(=O)Nc3ccccc3N3CCOCC3)nc12,11,0,-1,6,-9,-2,/,/
N#Cc1c(C#N)c(O)c2ccccc2c1O,12,/,/,/,6,-57,/,/
COc1ccccc1N=C(C)C1=C(O)CC(c2ccccc2)CC1=O (stereo unspecified),-14,/,21*,/,-28,-8,/,/
CS(=O)(=O)N(CC(=O)N1CCN(Cc2ccc3c(c2)OCO3)CC1)Cc1ccc(Cl)cc1,-7,23*,15,11,-15,-26,9,4
N#Cc1c(-c2ccccc2)[nH]c(=O)[nH]c1=O,-1,/,-1,/,2,0,/,/
COc1ccc(C(=O)Nc2cccc(OC)c2)cc1,9,1,-1,20,-2,-30,/,/
O=C(C1CCN(Cc2ccc(Cl)cc2)CC1)N1CCN(C(c2ccccc2)c2ccccc2)CC1,-4,20*,3,6,-28,4,9,32*
CSc1cc(C)n(-c2ccc(Cl)cc2)c(=S)c1C(C)=O,-3,1,-5,2,36,-5,/,/
COc1ccc(Cn2c(-c3ccc(OC)cc3)nc3ccccc32)cc1,-13,21*,8,20,-8,-7,12,6
Cc1nc2c(sc3nc(N4CCOCC4)c4c(c32)CC(C)(C)OC4)c(-c2ccc(Cl)cc2)c1C(=O)O,0,/,/,/,37,-8,/,/
SMILES,NPY2 pot ag,NPY-Y2 antag,NPY Y1 blocker,Measles CPE,NPY-Y1 PAM-ag,Mdm2 ligase inh,NPY1 antag ctr,NPY2 antag conf
O=C(c1cc(COc2ccc(F)cc2Cl)on1)N1CCCC(c2ccccc2)C1 (stereo unspecified),-5,/,5,/,2,-9,/,/
CCc1n[nH]c(=S)n1/N=C/c1cc(Br)c(OC)cc1OC,2,21*,2,12,-16,-12,6,18*
Cc1nc2ccccc2c(=O)n1NC(=O)/C=C/c1ccc(Br)cc1,-9,18*,18,7,-17,4,16,11
Cc1ccc(-n2nc(C)c3cc(C(=O)O)sc32)cc1,2,5,8,13,-3,0,/,/
O=C(CSc1ncn[nH]1)Nc1ccc(S(=O)(=O)N2CCCC2)cc1,-1,2,-2,4,7,-8,/,/
Cc1nn(Cc2ccccc2Cl)c(C)c1C(=O)NCCN1C(=O)S/C(=C\c2ccccc2)C1=O,8,22*,-1,24,7,6,4,4
CC/C(=C\C1CCCCC1)C(NP(=O)(c1ccccc1)c1ccccc1)c1ccccc1 (stereo unspecified),0,23*,18,11,-20,/,38*,34*
COc1ccc(NC(=O)CN(c2cc(C)cc(C)c2)S(=O)(=O)c2c(C)n[nH]c2C)cc1,5,2,1,22,7,-24,/,/
Cc1ccc(SCc2[nH]nc3c2C(c2cccnc2)C(C#N)=C(N)O3)cc1 (stereo unspecified),7,18*,6,2,-13,-1,93*,81*
CSc1nc(NC(C)=O)nc(C)c1Br,-5,3,2,9,-4,5,/,/
CC1(C)CC2=C(CO1)C(=S)NC(c1ccccc1)N2CC1CCCO1 (stereo unspecified),4,/,/,/,4,-3,/,/
Cc1cccc(N2CCN(CC(O)COc3ccccc3Cl)CC2)c1 (stereo unspecified),-21,/,/,/,35,/,/,/
COc1cccc(-c2nc(CS(=O)(=O)CC(=O)NCc3ccccc3OC)c(C)o2)c1,-15,22*,20,1,-35,-21,12,12
CC(=O)c1cc(CC(=O)N2CCc3c([nH]c4ccccc34)C2c2ccccn2)cs1 (stereo unspecified),2,/,22*,/,5,-8,/,/
COc1cc(NC(=O)COC(=O)c2cnccn2)c(C)cc1[N+](=O)[O-],10,/,/,/,5,-23,/,/
O=C(COC(=O)/C=C/c1cccc(Cl)c1)Nc1ccccc1-c1ccccc1,-1,19*,7,8,-13,12,21*,30*
Cc1cccc(-n2ccnc2SCC(=O)N2CCCc3ccccc32)c1C,-24,21*,18,11,-88,-17,16,47*
